{"source": "ChEMBL document CHEMBL1828568", "about": "“Novel imaging agents for β-amyloid plaque based on the N-benzoylindole core” (Bioorg Med Chem Lett, 2011)", "experiment": "Displacement of [125I]TZDM from amyloid beta (1 to 40) aggregates after 2 hrs by gamma counting", "method_in_brief": "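Competition binding against [125I]TZDM as radiolabeled standard, using Aβ1–40 aggregates; run in triplicate, results as mean ± SD.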", "data": [{"smiles": "COc1ccc(/C=C/C(=O)n2ccc3cc(Br)ccc32)cc1", "values": [{"measurement": "Ki", "value": 25.4, "unit": "nM"}]}]}
